Active and inactive are the calls of the source. The calls are words filed in the database; no cut-off is given here.
Columns and labels:
[1] = target: T1, Lysophosphatidylserine lipase ABHD12 (Mus musculus, UniProt Q99LR1); experiment: Inhibition of JJH350 binding to ABHD12 in mouse brain membrane proteome incubated for 20 mins by CuAAC fluorescence dependent gel-based competitive ABPP assay; type: cell membranes
T1 sequence (Q99LR1 whole entry): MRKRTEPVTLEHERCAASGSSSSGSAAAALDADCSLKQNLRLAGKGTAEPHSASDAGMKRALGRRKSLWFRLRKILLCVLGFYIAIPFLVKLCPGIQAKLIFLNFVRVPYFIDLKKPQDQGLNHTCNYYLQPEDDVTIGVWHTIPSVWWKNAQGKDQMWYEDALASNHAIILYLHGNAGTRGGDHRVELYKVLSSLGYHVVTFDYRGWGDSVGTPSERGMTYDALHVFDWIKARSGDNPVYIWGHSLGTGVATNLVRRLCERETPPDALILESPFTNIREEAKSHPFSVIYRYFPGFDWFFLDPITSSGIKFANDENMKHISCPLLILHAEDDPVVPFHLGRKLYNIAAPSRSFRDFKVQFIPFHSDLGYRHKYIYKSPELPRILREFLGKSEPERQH
Summary of the method: (§1)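 Brain membrane fraction (1 mg/mL; DPBS homogenate, 16,000 x g pellet) treated with inhibitor for 20 min at room temperature. JJH350 (2 μM) added for 45 min at 37 °C, then CuAAC with rhodamine-PEG3-azide, CuSO4, TBTA and TCEP for 1 h at room temperature. Run on 10% SDS-PAGE and read by in-gel fluorescence. ABHD12 band normalized to control-treated sample (100%); IC50 from log dose-response fit.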

[2] = target: T2, Lysophosphatidylserine lipase ABHD12 (Homo sapiens) (UniProt Q8N2K0); experiment: Inhibition of ABHD12 in PMA-differentiated human THP1 cells assessed as increase in CCL3 production at 1 uM treated simultaneously with IFN-gamma/LPS for 24 hrs and measured 6 to 24 hrs after stimulation
T2 sequence (whole entry): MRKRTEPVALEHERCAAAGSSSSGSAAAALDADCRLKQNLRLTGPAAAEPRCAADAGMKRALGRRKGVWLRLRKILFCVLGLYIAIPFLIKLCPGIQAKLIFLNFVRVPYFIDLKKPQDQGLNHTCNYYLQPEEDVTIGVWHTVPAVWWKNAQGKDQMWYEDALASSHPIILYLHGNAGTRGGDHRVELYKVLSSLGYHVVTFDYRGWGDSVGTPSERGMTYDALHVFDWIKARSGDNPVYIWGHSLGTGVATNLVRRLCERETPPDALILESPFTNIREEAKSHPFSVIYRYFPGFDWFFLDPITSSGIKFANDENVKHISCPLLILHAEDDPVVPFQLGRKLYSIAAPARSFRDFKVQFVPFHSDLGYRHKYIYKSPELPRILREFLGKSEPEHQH
Summary of the method: (§2)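 THP-1 cells grown in RPMI/10% FBS/0.05 mM 2-mercaptoethanol, plated 2.5×10^6 per well. Treated 24 h with 150 ng/mL PMA, washed, rested 24 h. Polarized to M1 with 20 ng/mL IFN-γ plus 10 pg/mL LPS for 24 h. Compound or DMSO (test 0.1–1 μM) present at every step. Media sampled 6 and 24 h after stimulation; cytokines by MSD V-Plex. Mean ± SEM, four biological experiments.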

[3] = target: T2, Lysophosphatidylserine lipase ABHD12 (Homo sapiens); experiment: Inhibition of ABHD12 in PMA-differentiated human THP1 cells assessed as increase in CCL4 production at 1 uM treated simultaneously with IFN-gamma/LPS for 24 hrs and measured 6 to 24 hrs after stimulation; summary of the method: as §2
[4] = target: T2, Lysophosphatidylserine lipase ABHD12 (Homo sapiens); experiment: Inhibition of ABHD12 in PMA-differentiated human THP1 cells assessed as increase in IL-1beta production at 1 uM treated simultaneously with IFN-gamma/LPS for 24 hrs and measured 6 to 24 hrs after stimulation; summary of the method: as §2
[5] = target: T2, Lysophosphatidylserine lipase ABHD12 (Homo sapiens); experiment: Inhibition of ABHD12 in PMA-differentiated human THP1 cells assessed as increase in TNF-alpha production at 1 uM treated simultaneously with IFN-gamma/LPS for 24 hrs and measured 6 to 24 hrs after stimulation; summary of the method: as §2
[6] = target: T3, Lysophosphatidylserine lipase ABHD12 (Mus musculus) (UniProt Q99LR1); experiment: Inhibition of JJH350 binding to ABHD12 in mouse brain membrane proteome at 2 uM after 20 mins by CuAAC based fluorescence scanning assay relative to control; type: cell membranes; summary of the method: as §1
T3 sequence (whole entry): T1 sequence (Q99LR1 whole entry)

[7] = target: T3, Lysophosphatidylserine lipase ABHD12 (Mus musculus); experiment: Inhibition of JJH350 binding to ABHD12 in mouse brain membrane proteome at 10 uM after 20 mins by CuAAC based fluorescence scanning assay relative to control; type: cell membranes; summary of the method: as §1
Mus musculus = experiment: In vivo inhibition of JJH350 binding to ABHD12 in mouse at 30 mg/kg, ip treated for 4 hrs by CuAAC based fluorescence scanning assay; type: functional, organism-based
Summary of the method: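 Mice injected i.p. at 10 μL/g body weight with fresh suspension in EtOH/PEG40/DPBS 1:1:18. Anesthetized with isoflurane, killed by cervical dislocation, tissues harvested. Tissues dounce-homogenized in DPBS; membrane fraction from 16,000 x g spin. Labelled with JJH350, then CuAAC to rhodamine-azide, SDS-PAGE and fluorescence scanning.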

[8] = target: T1, Lysophosphatidylserine lipase ABHD12; experiment: Inhibition of FP-Rh probe binding to ABHD12 in mouse brain membrane proteome incubated for 45 mins by CuAAC fluorescence dependent gel-based competitive ABPP assay; type: cell membranes
Summary of the method: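 Mouse brain membrane proteome (1 mg/mL) preincubated with inhibitor for 45 min at 37 °C. Labelled with FP-Rh (1 μM) or JJH350 (2 μM) for 45 min at 37 °C. JJH350 samples were clicked to Rh-N3 (25 μM) by CuAAC for 60 min at room temperature. Read by 10% SDS-PAGE and in-gel fluorescence scanning. Band intensity taken relative to control (100%), and IC50 from log(inhibitor) vs normalized response.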

[9] = target: T2, Lysophosphatidylserine lipase ABHD12 (Homo sapiens); experiment: Time dependent inhibition of FP-Rh binding to ABHD12 (unknown origin) expressed in HEK293T cell membranes by gel-based ABPP assay
[10] = target: T2, Lysophosphatidylserine lipase ABHD12 (Homo sapiens); experiment: Inhibition of ABHD12 (unknown origin) expressed in HEK293T cell membranes at 10 uM using 17:1 lyso-PS as substrate preincubated for 20 mins followed by substrate addition measured after 30 mins by LC-MS analysis
Summary of the method: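 Membranes from HEK293T overexpressing ABHD12 (0.25 mg/mL) in DPBS preincubated with compound for 20 min at room temperature. 17:1 lyso-PS added (100 μM final) and incubated 30 min at 37 °C. Quenched with 2:1 CHCl3/MeOH containing 1 nmol 15:0 FFA internal standard. Organic phase analyzed by LC-MS on C18 with NH4OH-containing gradient.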

Structure (SMILES) | IC50 [1] [nM] | inhibition [6] [%] | inhibition [7] [%] | further results
N#Cc1c(Oc2ccc(OC(F)(F)F)cc2)ccnc1N1CCC(NC(=S)Nc2cccnc2)CC1 | 180 | – | – | –
FC(F)(F)c1ccc(N2CCC(NC(=S)Nc3cccnc3)CC2)nc1 | 1900 | – | – | –
S=C(Nc1cccnc1)NC1CCN(c2ncccc2Cl)CC1 | > 5000 | – | – | –
S=C(Nc1cccnc1)NC1CCN(c2cc(OC3CCCCC3)ccn2)CC1 | 3400 | – | – | –
FC(F)(F)c1cccnc1N1CCC(NC(=S)Nc2cccnc2)CC1 | > 5000 | – | – | –
Cc1cnc(N2CCC(NC(=S)Nc3cccnc3)CC2)c(Cl)c1 | 3100 | – | – | –
FC(F)(F)Oc1ccc(Oc2ccnc(N3CCC[C@H](NC(=S)Nc4cccnc4)C3)c2Cl)c(Cl)c1 | > 100000 | – | – | inhibition [2]: inactive; inhibition [3]: inactive; inhibition [4]: inactive; inhibition [5]: inactive
FC(F)(F)c1cnc(NCCCCCCNC(=S)Nc2cccnc2)c(Cl)c1 | – | 22 | 70 | –
FC(F)(F)Oc1ccccc1Oc1ccnc(N2CCC(NC(=S)Nc3cccnc3)CC2)c1Cl | 96 | – | – | –
FC(F)(F)Oc1ccc(Oc2ccnc(N3CCC(NC(=S)Nc4cccnc4)CC3)c2Cl)cc1 | 25 | – | – | –
CN(C(=S)Nc1cccnc1)C1CCN(c2ncc(C(F)(F)F)cc2Cl)CC1 | – | 31 | 61 | –
FC(F)(F)c1cc(Cl)nc(N2CCC(NC(=S)Nc3cccnc3)CC2)c1 | 540 | – | – | –
Cc1c(Oc2ccc(OC(F)(F)F)cc2)ccnc1N1CCC(NC(=S)Nc2cccnc2)CC1 | 26 | – | – | –
FC(F)(F)c1cnc(N2CCC(NC(=S)Nc3cnc4ccccc4c3)CC2)c(Cl)c1 | – | 0 | 2 | –
COc1ccc(N2CCN(C(=O)ON3C(=O)C4CN(C(=O)c5ccc(Oc6ccccc6)cc5)CCN4C3=O)CC2)cc1 (centres undefined) | – | – | – | inhibition (Mus musculus): Active; IC50 [8]: 320 nM
FC(F)(F)c1cnc(N2CCC(NC(=S)Nc3ccccc3)CC2)c(Cl)c1 | – | 66 | 96 | –
FC(F)(F)c1cnc(N2CCC(NC(=S)Nc3cccnc3)CC2)c(Cl)c1 | 1100 | 89 | 96 | TDI [9]: inactive
FC(F)(F)c1cc(N2CCC(NC(=S)Nc3cccnc3)CC2)ncc1Cl | 1400 | – | – | –
S=C(Nc1cccnc1)NC1CCN(c2cc(Oc3ccccc3)ccn2)CC1 | 1900 | – | – | –
FC(F)(F)c1cnc(N2C3CCC2CC(NC(=S)Nc2cccnc2)C3)c(Cl)c1 (centres undefined) | – | 19 | 63 | –
COc1ccc(NC(=S)NC2CCN(c3ncc(C(F)(F)F)cc3Cl)CC2)cn1 | – | 0 | 1 | –
FC(F)(F)c1cnc(N2CCC(NC(=S)N3CCCc4ccccc43)CC2)c(Cl)c1 | – | 0 | 0 | –
S=C(Nc1cccnc1)NC1CCN(c2cc(OCc3ccccc3)ccn2)CC1 | 2800 | – | – | –

Structure (SMILES) | IC50 [1] [nM] | inhibition [6] [%] | inhibition [7] [%] | further results
FC(F)(F)c1cnc(N2CCCC(NC(=S)Nc3cccnc3)CC2)c(Cl)c1 (centres undefined) | – | 9 | 59 | –
S=C(Nc1cccnc1)NC1CCN(c2cc(Cl)ccn2)CC1 | 2100 | – | – | –
O=C(Nc1cccnc1)NC1CCN(c2ncc(C(F)(F)F)cc2Cl)CC1 | – | 1 | 29 | –
Cc1cnc(N2CCN(NC(=S)Nc3cccnc3)CC2)c(Cl)c1 | > 50000 | – | – | inhibition [10]: inactive
FC(F)(F)c1cnc(N2CCCC(NC(=S)Nc3cccnc3)C2)c(Cl)c1 (centres undefined) | – | 0 | 4 | –
Fc1ccc(Oc2ccnc(N3CCC(NC(=S)Nc4cccnc4)CC3)c2)cc1 | 1400 | – | – | –
COc1ccc(Oc2ccnc(N3CCC(NC(=S)Nc4cccnc4)CC3)c2)cc1 | 2900 | – | – | –
S=C(Nc1cccnc1)NC1CCN(c2cc(OCC3CC3)ccn2)CC1 | 4700 | – | – | –
FC(F)(F)c1cnc(NCCCCNC(=S)Nc2cccnc2)c(Cl)c1 | – | 12 | 35 | –
FC(F)(F)Oc1ccc(Oc2ccnc(N3CCC(NC(=S)Nc4cccnc4)CC3)c2C(F)(F)F)cc1 | 2800 | – | – | –
FC(F)(F)c1cnc(NCCCNC(=S)Nc2cccnc2)c(Cl)c1 | – | 0 | 0 | –
FC(F)(F)Oc1cccc(Oc2ccnc(N3CCC(NC(=S)Nc4cccnc4)CC3)c2Cl)c1 | 89 | – | – | –
FC(F)(F)c1ccnc(N2CCC(NC(=S)Nc3cccnc3)CC2)c1 | 640 | – | – | –
FC(F)(F)Oc1ccc(Oc2ccnc(N3CCC(NC(=S)Nc4cccnc4)CC3)c2)cc1 | 410 | – | – | –
FC(F)(F)Oc1ccc(Oc2ccnc(N3CCCC(NC(=S)Nc4cccnc4)C3)c2Cl)c(Cl)c1 (centres undefined) | 90000 | – | – | –
FC(F)(F)c1cnc(NCCCCCNC(=S)Nc2cccnc2)c(Cl)c1 | – | 54 | 90 | –
FC(F)(F)Oc1ccc(Oc2ccnc(N3CCC[C@@H](NC(=S)Nc4cccnc4)C3)c2Cl)c(Cl)c1 | 100000 | – | – | –
FC(F)(F)c1cccc(N2CCC(NC(=S)Nc3cccnc3)CC2)n1 | 630 | – | – | –
FC(F)(F)c1cnc(N2CCC(NC(=S)Nc3cccnc3)C2)c(Cl)c1 (centres undefined) | – | 1 | 12 | –
COc1ccnc(N2CCC(NC(=S)Nc3cccnc3)CC2)c1 | > 5000 | – | – | –
FC(F)(F)c1ccnc(N2CCC(NC(=S)Nc3cccnc3)CC2)c1Cl | 300 | – | – | –
COc1ccc(N2CCN(C(=O)ON3C(=O)C4CN(Cc5ccc(Oc6ccccc6)cc5)CCN4C3=O)CC2)cc1 (centres undefined) | – | – | – | IC50 [8]: > 10000 nM
FC(F)(F)Oc1ccc(Oc2ccnc(N3CCC(NC(=S)Nc4cccnc4)CC3)c2Cl)cc1Cl | 33 | – | – | –
